Calls of active or inactive are those of the source. The calls are words filed in the database; no cut-off is given here.
Columns and labels:
[1] = biological target: T1, Peroxisome proliferator-activated receptor delta (Homo sapiens, UniProt Q03181); assay: Binding affinity to PPARdelta by scintillation proximity assay
T1 sequence (Q03181 whole entry): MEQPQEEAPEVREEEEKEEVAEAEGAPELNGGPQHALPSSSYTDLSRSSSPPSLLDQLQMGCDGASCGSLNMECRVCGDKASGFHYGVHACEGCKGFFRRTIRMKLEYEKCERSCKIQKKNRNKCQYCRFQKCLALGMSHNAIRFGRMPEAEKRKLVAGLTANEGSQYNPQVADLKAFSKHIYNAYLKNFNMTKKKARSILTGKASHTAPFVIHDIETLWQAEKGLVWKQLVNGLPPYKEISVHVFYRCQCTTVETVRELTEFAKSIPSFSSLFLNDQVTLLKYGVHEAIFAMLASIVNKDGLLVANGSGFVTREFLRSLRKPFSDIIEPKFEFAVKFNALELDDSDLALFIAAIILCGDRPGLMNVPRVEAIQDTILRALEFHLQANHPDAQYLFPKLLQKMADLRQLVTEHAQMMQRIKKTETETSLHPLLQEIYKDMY
In short: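 Scintillation proximity binding assay on PPAR receptors giving IC50; mean of three determinations.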

[2] = system: Rattus norvegicus; assay: Plasma clearance in rat at 0.5 mg/kg, iv and 2 mg/kg, po by LC-MS/MS analysis; assay type: ADME, organism-based; conditions: in vivo
In short: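 Rat pharmacokinetics: 2 mpk oral in 5% methylcellulose, 0.5 mpk iv in ethanol/PEG400/water (1/4/5). Blood sampled at set intervals; plasma acidified with 0.5 M formate buffer pH 3.0, acetonitrile-precipitated, quantified by LC−MS−MS against spiked control-plasma calibration curves.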

[3] = system: COS-1; assay: Binding affinity to human PPARgamma LBD Y473A mutant expressed in COS1 cells co-expressing GAL4 by scintillation proximity assay; assay type: cell-based
[4] = system: Mus musculus; assay: Antidiabetic activity in db/db C57BLKS/J-m +/+ Leprdb mouse assessed as reduction of glucose level at 10 mg/kg, po qd for 10 days measured on 11 relative to control; assay type: functional; parameters: scale not given: the % may be the effect or the level left
In short: (§1)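 Male db/db (C57BLKS/J-m +/+Leprdb) mice, 12−13 weeks old, seven per group, chow and water freely available; once-daily oral gavage in 0.25% methylcellulose vehicle for 11 days. Tail blood drawn just before next dose on days 0, 4, 7 and 11 for plasma glucose. Value is percent correction versus vehicle control; mean of n = 7; rosiglitazone 10 mpk positive control.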

[5] = system: Mus musculus; assay: Antidiabetic activity in db/db C57BLKS/J-m +/+ Leprdb mouse assessed as reduction of glucose level at 20 mg/kg, po qd for 10 days measured on 11 relative to control; assay type: functional; parameters: scale not given: the % may be the effect or the level left; in short: as §1
[6] = system: Mus musculus; assay: Antidiabetic activity in db/db C57BLKS/J-m +/+ Leprdb mouse assessed as reduction of glucose level at 25 mg/kg, po qd for 10 days measured on 11 relative to control; assay type: functional; parameters: scale not given: the % may be the effect or the level left; in short: as §1
[7] = AUC in db/db C57BLKS/J-m +/+ Leprdb mouse at 30 mg/kg, po qd for 10 days measured on day 11; assay type: ADME, organism-based; parameters: dose 30 mg/kg, route oral; conditions: plasma
In short: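 Male db/db (C57BLKS/J-m +/+Leprdb) mice aged 12−13 weeks, seven per group, gavaged once daily with compound in 0.25% methylcellulose vehicle. Total compound exposure measured at study end: plasma acidified with 0.5 M formate buffer pH 3.0, protein precipitated with acetonitrile, quantified by LC−MS−MS against calibration curves in control plasma.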

[8] = system: Rattus norvegicus; assay: Toxicity in obese insulin resistant Zucker fa/fa rat assessed as increase in plasma volume at >= 10 mg/kg; conditions: in vivo, 100 mg/kg
[9] = system: Rattus norvegicus; assay: Toxicity in obese insulin resistant Zucker fa/fa rat assessed as increase in heart weight at >= 10 mg/kg; assay type: organism-based; parameters: dose 10 mg/kg; conditions: in vivo
[10] = biological target: Cytochrome P450 2D6 (Homo sapiens, UniProt P10635); assay: Inhibition of CYP2D6; assay type: ADME
Chain of Cytochrome P450 2D6 (P10635 whole entry): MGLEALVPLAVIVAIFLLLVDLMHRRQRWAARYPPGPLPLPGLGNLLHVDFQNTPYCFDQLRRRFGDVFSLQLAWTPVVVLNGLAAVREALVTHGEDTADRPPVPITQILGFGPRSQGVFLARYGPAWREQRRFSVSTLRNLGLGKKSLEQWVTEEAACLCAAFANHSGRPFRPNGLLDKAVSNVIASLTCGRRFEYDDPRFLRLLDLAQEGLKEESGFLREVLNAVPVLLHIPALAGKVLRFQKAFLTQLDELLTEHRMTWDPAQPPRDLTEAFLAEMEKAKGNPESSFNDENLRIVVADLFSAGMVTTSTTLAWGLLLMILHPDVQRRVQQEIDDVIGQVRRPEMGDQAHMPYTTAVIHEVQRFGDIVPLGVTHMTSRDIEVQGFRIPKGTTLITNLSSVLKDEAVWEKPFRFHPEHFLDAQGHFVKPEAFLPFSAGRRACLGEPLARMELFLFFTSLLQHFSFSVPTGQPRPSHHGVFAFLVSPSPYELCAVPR

[11] = biological target: Cytochrome P450 3A4 (Homo sapiens, UniProt P08684); assay: Inhibition of CYP3A4; assay type: ADME
Chain of Cytochrome P450 3A4 (P08684 whole entry): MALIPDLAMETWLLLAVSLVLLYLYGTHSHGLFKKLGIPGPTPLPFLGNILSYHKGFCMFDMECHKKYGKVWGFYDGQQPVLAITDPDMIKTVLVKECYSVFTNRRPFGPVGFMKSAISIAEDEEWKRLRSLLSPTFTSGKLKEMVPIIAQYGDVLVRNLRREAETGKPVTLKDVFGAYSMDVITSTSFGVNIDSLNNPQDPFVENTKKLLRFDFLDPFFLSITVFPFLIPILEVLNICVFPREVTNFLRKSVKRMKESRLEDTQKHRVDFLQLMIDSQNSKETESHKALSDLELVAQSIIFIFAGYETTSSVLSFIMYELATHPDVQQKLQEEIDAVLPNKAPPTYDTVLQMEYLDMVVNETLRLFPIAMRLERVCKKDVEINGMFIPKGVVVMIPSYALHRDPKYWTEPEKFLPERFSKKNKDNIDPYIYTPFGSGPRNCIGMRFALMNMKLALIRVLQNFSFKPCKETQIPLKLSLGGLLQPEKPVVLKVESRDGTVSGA

[12] = biological target: T2, Cytochrome P450 2C8 (Homo sapiens, UniProt P10632); assay: Inhibition of CYP2C8; assay type: ADME
T2 sequence (P10632 whole entry): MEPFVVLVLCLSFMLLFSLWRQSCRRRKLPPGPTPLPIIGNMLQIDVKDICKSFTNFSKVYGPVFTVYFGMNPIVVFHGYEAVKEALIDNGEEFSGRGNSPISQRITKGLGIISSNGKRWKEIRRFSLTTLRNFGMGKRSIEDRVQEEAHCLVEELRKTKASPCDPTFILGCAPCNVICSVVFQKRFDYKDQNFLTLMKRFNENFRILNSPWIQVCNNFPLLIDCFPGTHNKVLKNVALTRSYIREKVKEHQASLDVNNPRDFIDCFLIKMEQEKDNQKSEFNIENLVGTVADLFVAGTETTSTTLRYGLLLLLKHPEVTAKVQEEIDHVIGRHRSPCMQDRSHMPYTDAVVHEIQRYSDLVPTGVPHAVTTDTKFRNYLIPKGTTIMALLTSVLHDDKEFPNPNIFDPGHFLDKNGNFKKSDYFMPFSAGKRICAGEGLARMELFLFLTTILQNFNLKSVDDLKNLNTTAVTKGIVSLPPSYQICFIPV

[13] = biological target: Cytochrome P450 2C9 (Homo sapiens, UniProt P11712); assay: Inhibition of CYP2C9; assay type: ADME
Chain of Cytochrome P450 2C9 (P11712 whole entry): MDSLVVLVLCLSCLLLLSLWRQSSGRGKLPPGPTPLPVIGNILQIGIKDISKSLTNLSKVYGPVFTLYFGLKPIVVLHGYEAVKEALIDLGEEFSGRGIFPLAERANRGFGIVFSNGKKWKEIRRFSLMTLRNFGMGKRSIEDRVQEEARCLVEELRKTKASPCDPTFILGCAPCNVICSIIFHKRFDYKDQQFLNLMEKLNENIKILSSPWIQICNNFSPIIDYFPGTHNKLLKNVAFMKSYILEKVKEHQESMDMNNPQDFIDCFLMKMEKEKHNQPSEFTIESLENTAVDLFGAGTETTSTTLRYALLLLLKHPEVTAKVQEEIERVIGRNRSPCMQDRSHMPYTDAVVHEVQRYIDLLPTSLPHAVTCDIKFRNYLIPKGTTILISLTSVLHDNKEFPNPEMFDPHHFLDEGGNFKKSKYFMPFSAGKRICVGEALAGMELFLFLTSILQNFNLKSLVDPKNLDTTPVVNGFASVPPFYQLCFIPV

[14] = Inhibition of Ikr channel up to 10 uM
[15] = biological target: T3, Nuclear receptor subfamily 1 group I member 2 (Homo sapiens, UniProt O75469); assay: Induction of PXR up to 10 uM
T3 sequence (O75469 whole entry): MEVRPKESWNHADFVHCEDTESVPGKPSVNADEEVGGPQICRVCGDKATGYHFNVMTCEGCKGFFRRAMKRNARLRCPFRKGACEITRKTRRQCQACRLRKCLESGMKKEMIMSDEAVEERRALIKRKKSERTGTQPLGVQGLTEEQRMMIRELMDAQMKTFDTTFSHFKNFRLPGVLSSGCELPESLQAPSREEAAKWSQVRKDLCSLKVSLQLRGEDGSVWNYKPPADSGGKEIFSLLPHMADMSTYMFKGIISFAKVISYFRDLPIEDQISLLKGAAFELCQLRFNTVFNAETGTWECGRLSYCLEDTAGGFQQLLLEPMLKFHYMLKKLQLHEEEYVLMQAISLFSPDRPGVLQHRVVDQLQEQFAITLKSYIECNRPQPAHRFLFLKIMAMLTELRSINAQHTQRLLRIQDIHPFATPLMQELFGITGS

COc1ccc2c(-n3c(=O)n(Cc4cccc([C@@]5(C)OC(=O)NC5=O)c4)c4ccccc43)noc2c1
IC50 [1]: > 50 µM | clearance [2]: 5.5 mL/min/kg | Activity [3]: Active | Activity [4]: 74% | Activity [5]: 77% | Activity [6]: 84% | AUC at 240 h [7]: 450 µM·h | Activity [8]: Toxic | Activity [9]: Non-toxic | IC50 [10]: 91 µM | IC50 [11]: 22 µM | IC50 [12]: 10 µM | IC50 [13]: 2 µM | inhibition [14]: inactive | Activity [15]: Not Active

Reference: ChEMBL document CHEMBL1944523, “Benzimidazolones: a new class of selective peroxisome proliferator-activated receptor γ (PPARγ) modulators” (J Med Chem, 2011)
